Measurements: ChEMBL document CHEMBL1629622, “Isolation of VanB-type Enterococcus faecalis strains from nosocomial infections: first report of the isolation and identification of the pheromone-responsive plasmids pMG2200, Encoding VanB-type vancomycin resistance and a Bac41-type bacteriocin, and pMG2201, encoding erythromycin resistance and …” (2009)
Calls of active or inactive are those of the source. Residues, ends and D or L forms follow the SMILES beside them.

How the values were obtained:
Enterococcus faecalis [1] = experiment: Antimicrobial activity against Enterococcus faecalis NKH1 harboring pMG2200-like plasmid after 24 hrs by agar dilution method; format: functional
Procedure, shortened: (§1)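 Agar dilution MICs on clinical E. faecalis isolates. Overnight Mueller-Hinton broth culture diluted 100-fold; ~5 × 10^5 cells inoculated onto Mueller-Hinton medium holding a concentration series of each drug. Incubated at 37°C and read at 24 h. Testing and interpretation follow CLSI (NCCLS) standards, with E. faecium ATCC 9790 as control strain.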

Enterococcus faecalis [2] = experiment: Antimicrobial activity against Enterococcus faecalis NKH16 harboring pMG2200-like plasmid after 24 hrs by agar dilution method; format: functional; procedure, shortened: as §1
Enterococcus faecalis [3] = experiment: Antimicrobial activity against Enterococcus faecalis NKH6 harboring pMG2200-like and pMG2201-like plasmids after 24 hrs by agar dilution method; format: functional; procedure, shortened: as §1
Enterococcus faecalis [4] = experiment: Antimicrobial activity against Enterococcus faecalis NKH9 harboring pMG2200-like and pMG2201-like plasmids after 24 hrs by agar dilution method; format: functional; procedure, shortened: as §1
Enterococcus faecalis [5] = experiment: Antimicrobial activity against Enterococcus faecalis NKH5 harboring pMG2200-like plasmid after 24 hrs by agar dilution method; format: functional; procedure, shortened: as §1
Enterococcus faecalis [6] = experiment: Antimicrobial activity against Enterococcus faecalis NKH12 harboring pMG2200-like and pMG2201-like plasmids after 24 hrs by agar dilution method; format: functional; procedure, shortened: as §1
Enterococcus faecalis [7] = experiment: Antimicrobial activity against Enterococcus faecalis NKH18 harboring pMG2200-like and pMG2201-like plasmids after 24 hrs by agar dilution method; format: functional; procedure, shortened: as §1
Enterococcus faecalis [8] = experiment: Antimicrobial activity against Enterococcus faecalis NKH8 harboring pMG2200-like and pMG2201-like plasmids after 24 hrs by agar dilution method; format: functional; procedure, shortened: as §1
Enterococcus faecalis [9] = experiment: Antimicrobial activity against Enterococcus faecalis NKH4 harboring pMG2200-like and pMG2201-like plasmids after 24 hrs by agar dilution method; format: functional; procedure, shortened: as §1
Enterococcus faecalis [10] = experiment: Antimicrobial activity against Enterococcus faecalis NKH11 harboring pMG2200-like plasmid after 24 hrs by agar dilution method; format: functional; procedure, shortened: as §1
Enterococcus faecalis [11] = experiment: Antimicrobial activity against Enterococcus faecalis NKH14 harboring pMG2200-like and pMG2201-like plasmids after 24 hrs by agar dilution method; format: functional; procedure, shortened: as §1
Enterococcus faecalis [12] = experiment: Antimicrobial activity against Enterococcus faecalis NKH15 harboring pMG2200-like and pMG2201-like plasmids after 24 hrs by agar dilution method; format: functional; procedure, shortened: as §1
Enterococcus faecalis [13] = experiment: Antimicrobial activity against Enterococcus faecalis NKH10 harboring pMG2200-like and pMG2201-like plasmids after 24 hrs by agar dilution method; format: functional; procedure, shortened: as §1
Enterococcus faecalis [14] = experiment: Antimicrobial activity against Enterococcus faecalis NKH7 harboring pMG2200-like plasmid after 24 hrs by agar dilution method; format: functional; procedure, shortened: as §1
Enterococcus faecalis [15] = experiment: Antimicrobial activity against Enterococcus faecalis NKH13 harboring pMG2200-like and pMG2201-like plasmids after 24 hrs by agar dilution method; format: functional; procedure, shortened: as §1
Enterococcus faecalis [16] = experiment: Antimicrobial activity against Enterococcus faecalis NKH3 harboring pMG2200-like and pMG2201-like plasmids after 24 hrs by agar dilution method; format: functional; procedure, shortened: as §1
Enterococcus faecalis [17] = experiment: Antimicrobial activity against Enterococcus faecalis NKH2 harboring pMG2200-like and pMG2201-like plasmids after 24 hrs by agar dilution method; format: functional; procedure, shortened: as §1
Enterococcus faecalis [18] = experiment: Antimicrobial activity against Enterococcus faecalis NKH17 harboring pMG2200-like plasmid after 24 hrs by agar dilution method; format: functional; procedure, shortened: as §1
Enterococcus faecalis [19] = experiment: Induction of aggregation of Enterococcus faecalis JH2SS harboring pMG2200 at 100 ng/ml; format: functional, organism-based
Procedure, shortened: (§2)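 Donor E. faecalis JH2SS carrying the plasmid, exposed 2 h to synthetic pheromone (cAD1, cPD1, cCF10, cOB1 or cAM373 at 100 ng/ml) or to FA2-2 culture filtrate. Aggregation (clumping) of cells scored visually afterwards. A short 10-min mating with FA2-2 followed induction.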

Enterococcus faecalis [20] = experiment: Induction of transfer of plasmid pAM714 in Enterococcus faecalis JH2SS at 100 ng/ml; format: functional, organism-based
Procedure, shortened: (§3)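 Donor E. faecalis JH2SS carrying pMG2200 and pAM714 was exposed for 2 h to a synthetic pheromone (cCF10 or cAD1, 100 ng/ml) to induce aggregation-mating. A short 10-min mating with recipient FA2-2 followed. Transfer frequency was scored as transconjugants per donor cell at the end of mating.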

Enterococcus faecalis [21] = experiment: Induction of aggregation of Enterococcus faecalis JH2SS harboring pMG2201 at 100 ng/ml; format: functional, organism-based; procedure, shortened: as §2
Enterococcus faecalis [22] = experiment: Induction of transfer of plasmid pMG2200 in Enterococcus faecalis JH2SS at 100 ng/ml; format: functional, organism-based; procedure, shortened: as §3

NC[C@H]1O[C@H](O[C@H]2[C@H](O)[C@@H](O[C@H]3O[C@H](CO)[C@@H](O)[C@H](N)[C@H]3O)[C@H](N)C[C@@H]2N)[C@H](O)[C@@H](O)[C@@H]1O [KANAMYCIN]
> 1020 µg/mL: MIC (Enterococcus faecalis [1]; NKH1, 24 h) | MIC (Enterococcus faecalis [2]; NKH16, 24 h) | MIC (Enterococcus faecalis [3]; NKH6, 24 h) | MIC (Enterococcus faecalis [4]; NKH9, 24 h) | MIC (Enterococcus faecalis [5]; NKH5, 24 h) | MIC (Enterococcus faecalis [6]; NKH12, 24 h) | MIC (Enterococcus faecalis [7]; NKH18, 24 h) | MIC (Enterococcus faecalis [8]; NKH8, 24 h) | MIC (Enterococcus faecalis [9]; NKH4, 24 h) | MIC (Enterococcus faecalis [10]; NKH11, 24 h) | MIC (Enterococcus faecalis [11]; NKH14, 24 h) | MIC (Enterococcus faecalis [12]; NKH15, 24 h) | MIC (Enterococcus faecalis [13]; NKH10, 24 h) | MIC (Enterococcus faecalis [14]; NKH7, 24 h) | MIC (Enterococcus faecalis [15]; NKH13, 24 h) | MIC (Enterococcus faecalis [16]; NKH3, 24 h) | MIC (Enterococcus faecalis [17]; NKH2, 24 h) | MIC (Enterococcus faecalis [18]; NKH17, 24 h)

CN(C)[C@@H]1C(O)=C(C(N)=O)C(=O)[C@@]2(O)C(O)=C3C(=O)c4c(O)cccc4[C@@](C)(O)[C@H]3C[C@@H]12 [TETRACYCLINE]
64 µg/mL: MIC (Enterococcus faecalis [1]; NKH1, 24 h) | MIC (Enterococcus faecalis [3]; NKH6, 24 h) | MIC (Enterococcus faecalis [4]; NKH9, 24 h) | MIC (Enterococcus faecalis [5]; NKH5, 24 h) | MIC (Enterococcus faecalis [6]; NKH12, 24 h) | MIC (Enterococcus faecalis [8]; NKH8, 24 h) | MIC (Enterococcus faecalis [10]; NKH11, 24 h) | MIC (Enterococcus faecalis [11]; NKH14, 24 h) | MIC (Enterococcus faecalis [13]; NKH10, 24 h) | MIC (Enterococcus faecalis [14]; NKH7, 24 h) | MIC (Enterococcus faecalis [15]; NKH13, 24 h) | MIC (Enterococcus faecalis [17]; NKH2, 24 h)
32 µg/mL: MIC (Enterococcus faecalis [2]; NKH16, 24 h) | MIC (Enterococcus faecalis [7]; NKH18, 24 h) | MIC (Enterococcus faecalis [9]; NKH4, 24 h) | MIC (Enterococcus faecalis [12]; NKH15, 24 h) | MIC (Enterococcus faecalis [16]; NKH3, 24 h) | MIC (Enterococcus faecalis [18]; NKH17, 24 h)

GENTAMICIN
1020 µg/mL: MIC (Enterococcus faecalis [4])
> 1020 µg/mL: MIC (Enterococcus faecalis [1]) | MIC (Enterococcus faecalis [2]) | MIC (Enterococcus faecalis [3]) | MIC (Enterococcus faecalis [5]) | MIC (Enterococcus faecalis [6]) | MIC (Enterococcus faecalis [7]) | MIC (Enterococcus faecalis [8]) | MIC (Enterococcus faecalis [9]) | MIC (Enterococcus faecalis [10]) | MIC (Enterococcus faecalis [11]) | MIC (Enterococcus faecalis [12]) | MIC (Enterococcus faecalis [13]) | MIC (Enterococcus faecalis [14]) | MIC (Enterococcus faecalis [15]) | MIC (Enterococcus faecalis [16]) | MIC (Enterococcus faecalis [17]) | MIC (Enterococcus faecalis [18])

CN[C@H](CC(C)C)C(=O)N[C@H]1C(=O)N[C@@H](CC(N)=O)C(=O)N[C@H]2C(=O)N[C@H]3C(=O)N[C@H](C(=O)N[C@H](C(=O)O)c4cc(O)cc(O)c4-c4cc3ccc4O)[C@H](O)c3ccc(c(Cl)c3)Oc3cc2cc(c3O[C@@H]2O[C@H](CO)[C@@H](O)[C@H](O)[C@H]2O[C@H]2C[C@](C)(N)[C@H](O)[C@H](C)O2)Oc2ccc(cc2Cl)[C@H]1O [VANCOMYCIN]
256 µg/mL: MIC (Enterococcus faecalis [4]; NKH9, 24 h) | MIC (Enterococcus faecalis [6]; NKH12, 24 h) | MIC (Enterococcus faecalis [8]; NKH8, 24 h) | MIC (Enterococcus faecalis [11]; NKH14, 24 h) | MIC (Enterococcus faecalis [13]; NKH10, 24 h) | MIC (Enterococcus faecalis [15]; NKH13, 24 h) | MIC (Enterococcus faecalis [17]; NKH2, 24 h)
128 µg/mL: MIC (Enterococcus faecalis [1]; NKH1, 24 h)
32 µg/mL: MIC (Enterococcus faecalis [18]; NKH17, 24 h)

CC(C)C[C@H](NC(=O)[C@@H](NC(=O)[C@@H](NC(=O)[C@@H](N)CC(C)C)C(C)C)[C@@H](C)O)C(=O)N[C@H](C(=O)N[C@@H](Cc1ccccc1)C(=O)N[C@H](C(=O)O)C(C)C)C(C)C (H-LVTLVFV-OH)
active: Activity (Enterococcus faecalis [19]) | Activity (Enterococcus faecalis [22])
inactive: Activity (Enterococcus faecalis [20]) | Activity (Enterococcus faecalis [21])

CC(C)C[C@H](NC(=O)[C@H](CO)NC(=O)[C@H](Cc1ccccc1)NC(=O)[C@@H](N)CC(C)C)C(=O)N[C@H](C(=O)N[C@@H](CC(C)C)C(=O)N[C@@H](C)C(=O)NCC(=O)O)C(C)C (H-LFSLVLAG-OH)
inactive: Activity (Enterococcus faecalis [19]) | Activity (Enterococcus faecalis [22])
active: Activity (Enterococcus faecalis [20]) | Activity (Enterococcus faecalis [21])

CC(C)C[C@H](NC(=O)[C@@H](NC(=O)[C@H](C)NC(=O)[C@@H](N)C(C)C)C(C)C)C(=O)N[C@H](C(=O)N[C@@H](CC(C)C)C(=O)NCC(=O)N[C@@H](C)C(=O)O)C(C)C (H-VAVLVLGA-OH)
inactive: Activity (Enterococcus faecalis [19]) | Activity (Enterococcus faecalis [21])
